Assay results collected from several papers.
Each line is one published result; the experiments were not run side by side.
EGFR: Epidermal growth factor receptor (EGFR, Homo sapiens, UniProt P00533)
EGFR L858R/T790M: Epidermal growth factor receptor (EGFR, Homo sapiens, UniProt P00533, L858R/T790M)

| SMILES | target | effect on | mode | method | concentration | measurement | result |
| --- | --- | --- | --- | --- | --- | --- | --- |
| COc1ncccc1-c1cnn2ccc(N3CCN(C(=O)OC(C)C)CC3)nc12 | EGFR | binding | – | competition with immobilised ligand | 1 µM | remaining binding | 89% |
| CC(C)(C)c1cc(C=C(C#N)C#N)cc(Br)c1O | EGFR | enzyme activity | inhibitor | – | 0.5 µM | remaining activity | 106% |
| N#CC1(c2ccccn2)CCN(Cc2cc(C(=O)O)c(=O)n3ccccc23)CC1 | EGFR | cell-free assay | – | competition with immobilised ligand | 1 µM | remaining binding | 83% |
| C[C@H](C(=O)N[C@H]1COc2ccccc2[C@@H]1S(C)(=O)=O)c1ccc(F)cc1 | EGFR | enzyme activity | inhibitor | – | 10 µM | inhibition | 1% |
| C#Cc1n[nH]c2c(-c3cn([C@@H](C)c4ccccn4)c(=O)[nH]c3=O)cc(F)cc12 | EGFR L858R/T790M | enzyme activity | inhibitor | – | 0.1 µM | inhibition | -3.6% |
| COc1ccc2c(c1)/C(=C/c1cnc[nH]1)C(=O)N2 | EGFR | cell-free assay | – | – | 0.5 µM | remaining signal | 99.4% |
| c1ccc(C(NCCNC(c2ccccc2)c2ccccc2)c2ccccc2)cc1 | EGFR | enzyme activity | inhibitor | – | 10 µM | inhibition | -8% |
| Cn1cncc1[C@](O)(COc1ccc(C#N)cc1-c1ccc(OC(F)(F)F)cc1)c1ccc(C#N)cc1 | Epidermal growth factor receptor (EGFR, Homo sapiens, UniProt P00533, del747-752/P753S) | cell-free assay | – | competition with immobilised ligand | 1 µM | remaining binding | 76% |
| C#Cc1n[nH]c2c(-c3cn([C@@H](C)c4ccccc4)c(=O)[nH]c3=O)cc(F)cc12 | EGFR L858R/T790M | enzyme activity | inhibitor | – | 0.1 µM | inhibition | -4.9% |
| Cn1cc(-c2cc(F)cc(N3CCn4c(cc5c4CCCC5)C3=O)c2CO)cc(Nc2ccc(N3CCN(C4COC4)CC3)cn2)c1=O | EGFR | enzyme activity | inhibitor | – | 0.1 µM | inhibition | 7% |
| CC(C)[C@@H]1NC(=O)[C@H](C)NC(=O)[C@H](C)NC(=O)[C@H](Cc2ccc(O)cc2)NC(=O)[C@H](Cc2ccc(O)cc2)NC(=O)[C@H](Cc2ccccc2)NC(=O)[C@@H](Cc2ccc(O)cc2)NC(=O)CSC[C@@H](C(=O)NCC(N)=O)NC(=O)[C@H](C)NC(=O)[C@H](CCCNC(=N)N)NC(=O)[C@H](CCCNC(=N)N)NC(=O)[C@H](Cc2ccc(O)cc2)NC(=O)[C@H](C(C)C)NC(=O)[C@H](C(C)C)NC(=O)[C@H](CC(N)=O)NC1=O | EGFR | binding | – | SPR | – | kon | 38800 M⁻¹ s⁻¹ |
| Nc1ncc(-c2nc(N3CCOCC3)nc(N3CCOCC3)n2)c(C(F)F)n1 | Epidermal growth factor receptor (EGFR, Homo sapiens, UniProt P00533, L861Q) | cell-free assay | – | competition with immobilised ligand | 10 µM | remaining binding | 77% |
| Cc1nn(C)cc1-c1nc2c(N3CCN(Cc4ccc(Cl)cc4)CC3)c(Cl)cnc2[nH]1 | Epidermal growth factor receptor (EGFR, Homo sapiens, UniProt P00533, T790M) | binding | – | competition with immobilised ligand | 1 µM | remaining binding | 82% |
